Source: article PMC9134932 (CNS Oncology, 2022)
Values joined by “and” are separate entries in the source; they are usually repeats but may differ in a detail not shown here. Equal entries are not always repeated. Where two headings read alike, the source gives them in different places. Marks after values point to notes of the source that are not given here.

Columns and labels:
[1] = test system: patients with recurrent malignant glioma; assay: Phase I dose escalation; type: in vivo, human
In short: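 Dose assignment used accelerated titration, then 3 + 3. Planned levels were 1, 2, 4, 8 and 16 mg/kg, given BID on Mon/Wed/Fri for 2 weeks per 28-day cycle, as an oral suspension. Toxicity was assessed at baseline and before each cycle, graded by CTCAE v4.0. Dose was held for grade II toxicity and cut by 30% or one level for grade III. DSMB approval was required before each cohort change.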

[2] = test system: recurrent glioblastoma (GBM); assay: Clinical outcome: PFS, OS, MRI response; type: in vivo, human
In short: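 Oral dosing as weight-based powder reconstituted into a liquid suspension just before intake, BID on Mon/Wed/Fri for 2 weeks of each 28-day cycle, for up to 12 cycles or until progression. MRI at baseline, then about every 2–3 months, scored by iRANO on FLAIR and post-contrast T1WI. Intention-to-treat population. Kaplan–Meier estimates of PFS and OS, with OS counted from initial diagnosis.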

[3] = PK of WP1066 in human plasma; type: in vivo; conditions: 1-8 mg/kg oral
p-STAT3 (Y705) in PBMCs = assay: Intracellular p-STAT3 staining of patient PBMCs by flow cytometry; type: in vivo, human
In short: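 Blood was processed at once because the p-STAT3 signal decays ex vivo. Ficoll-isolated PBMCs (6 × 10^6 in PBS) were fixed in 2% paraformaldehyde (final) for 10 min at 37°C, then permeabilised in ice-cold 90% methanol for 30 min. Staining was PE-anti-p-STAT3 (Y705) for 1 h at RT, in duplicate wells, with duplicate isotype-control wells and one unstained well. Duplicate specimens were run in parallel. Read-out was % p-STAT3+ PBMCs by flow cytometry versus baseline (0 h); paired t-test.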

PBMCs = assay: Immune monitoring of patient PBMCs; type: in vivo, human; conditions: for Th1 to Th2 ratio: % CD3+ CD4+ IFN-γ+ divided by % CD3+ CD4+ IL-4+ T cells; for Cytotoxic CD8 to Treg ratio: % CD3+ CD8+ IFN-γ+ divided by % CD3+ CD4+ CD25+ Foxp3+ cells
In short: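 PBMCs were taken at C1D1 0 and 4 h, C1D2 0 h, and C1D8 0 and 4 h, then isolated from heparinised blood on Ficoll 1077. Cells were held 4–5 h at 37°C in T cell medium with protein transport inhibitor, Fc-blocked 15 min on ice, and given fixable viability dye 30 min at 4°C. Surface staining, fix/perm and intracellular staining followed, then flow cytometry. Th1:Th2 = %CD3+CD4+IFN-γ+ / %CD3+CD4+IL-4+. CD8:Treg = %CD3+CD8+IFN-γ+ / %CD3+CD4+CD25+FoxP3+.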

[4] = test system: established intracerebral melanoma; conditions: versus 0% of vehicle control mice (p = 0.0076); cited from earlier work
[5] = test system: genetically engineered murine models of gliomas; conditions: p < 0.01; cited from earlier work
[6] = no reference given, cited from earlier work
[7] = i.v. 40 mg/kg, no reference given, cited from earlier work
[8] = three weeks after the last administration; range: 0.52-4.0; no reference given; cited from earlier work
glioma cancer cells = conditions: read-out: direct IC50 of glioma cancer cells; cited from earlier work
[9] = test system: immune modulatory effects; conditions: cited from earlier work
GL261 glioma model = conditions: cited from earlier work
[10] = count in enrolled patient population (n = 8), all dose levels
[11] = sum over all toxicities, enrolled patient population (n = 8)
[12] = 1 mg/kg, C1D1 0 h (baseline before first dose)
[13] = 2 mg/kg, C1D1 0 h (baseline before first dose)
[14] = 4 mg/kg, C1D1 0 h (baseline before first dose)
[15] = 8 mg/kg, C1D1 0 h (baseline before first dose)

Structure (SMILES): C[C@H](NC(=O)/C(C#N)=C/c1cccc(Br)n1)c1ccccc1 [WP1066]
- hematological events such as thrombocytopenia or lymphopenia ([1]; 8 patients, 1-8 mg/kg): no significant hematological events
- treatment-related deaths ([1]; 8 patients, 1-8 mg/kg): No treatment-related deaths occurred
- patients with the most common adverse event, grade 1 nausea and diarrhea ([1]; 8 patients, all dose levels): 50%
- Alanine aminotransferase increased, Grade 1 [1, 10]: 1
- Alanine aminotransferase increased, Grade 2 [1, 10]: 1
- Cardiac disorders, other-sinus rhythm probable left atrial enlargement, Grade 1 [1, 10]: 1
- Cholesterol high, Grade 1 [1, 10]: 1
- Creatinine increase, Grade 1 [1, 10]: 1
- Diarrhea, Grade 1 [1, 10]: 4
- Diarrhea, Grade 2 [1, 10]: 1
- Gastrointestinal disturbance, Grade 1 [1, 10]: 1
- Heartburn, Grade 1 [1, 10]: 1
- Lymphocyte count decrease, Grade 1 [1, 10]: 1
- Lymphocyte count decrease, Grade 2 [1, 10]: 3
- Lymphocyte count decrease, Grade 3 [1, 10]: 0
- Lymphocyte count decrease, Grade 4 [1, 10]: 0
- Lymphocyte count decrease, Grade 5 [1, 10]: 0
- Nausea, Grade 1 [1, 10]: 4
- Neutrophil count decreased, Grade 1 [1, 10]: 2
- Neutrophil count decreased, Grade 2 [1, 10]: 0
- Neutrophil count decreased, Grade 3 [1, 10]: 0
- Neutrophil count decreased, Grade 4 [1, 10]: 0
- Neutrophil count decreased, Grade 5 [1, 10]: 0
- Platelet count decrease, Grade 1 [1, 10]: 1
- Platelet count decrease, Grade 2 [1, 10]: 0
- Platelet count decrease, Grade 3 [1, 10]: 0
- Platelet count decrease, Grade 4 [1, 10]: 0
- Platelet count decrease, Grade 5 [1, 10]: 0
- Vomiting, Grade 1 [1, 10]: 1
- White blood cell decrease, Grade 1 [1, 10]: 3
- White blood cell decrease, Grade 2 [1, 10]: 1
- White blood cell decrease, Grade 3 [1, 10]: 0
- White blood cell decrease, Grade 4 [1, 10]: 0
- White blood cell decrease, Grade 5 [1, 10]: 0
- tolerability of the oral formulation ([1]; dose level 4 (8 mg/kg), all three subjects): oral aversion to the formulation
- Total toxicities, Grade 2 [1, 11]: 6
- Total toxicities, Grade 3 [1, 11]: 0
- Total toxicities, Grade 4 [1, 11]: 0
- Total toxicities, Grade 5 [1, 11]: 0
- 6-month PFS (PFS6) rate ([2]; 8 patients): 0%
- longest response duration ([2]; 8 patients): exceeded 3.25 months
- estimated 1-year OS rate ([2]; Kaplan-Meier, 8 patients): 100%
- median overall survival (OS) ([2]; from the time of the initial diagnosis, 95% CI: 22.5 months-NA months): 25 months
- Survival weeks ([2]; individual patient at 1 mg/kg): Alive
- Survival weeks ([2]; individual patient at 2 mg/kg): 65 weeks
- Survival weeks ([2]; individual patients at 4 mg/kg, 4 mg/kg): 108 weeks and 109 weeks and 194 weeks
- Survival weeks ([2]; individual patients at 8 mg/kg, 8 mg/kg): 115 weeks and 98 weeks and Alive
- dose dependence of Cmax [3]: dose dependent increase in the Cmax
- % of p-STAT3+ PBMC (p-STAT3 (Y705) in PBMCs; [12]): 39.9%
- % of p-STAT3+ PBMC (p-STAT3 (Y705) in PBMCs; 1 mg/kg, C1D1 4 h): 33.4%
- % of p-STAT3+ PBMC (p-STAT3 (Y705) in PBMCs; 1 mg/kg, C1D2 0 h): 31.8%
- % of p-STAT3+ PBMC (p-STAT3 (Y705) in PBMCs; 1 mg/kg, C1D8 0 h): 19.3%
- % of p-STAT3+ PBMC (p-STAT3 (Y705) in PBMCs; 1 mg/kg, C1D8 4 h): 15.7%
- % of p-STAT3+ PBMC (p-STAT3 (Y705) in PBMCs; [13]): 38.1%
- % of p-STAT3+ PBMC (p-STAT3 (Y705) in PBMCs; 2 mg/kg, C1D1 4 h): 33.8%
- % of p-STAT3+ PBMC (p-STAT3 (Y705) in PBMCs; 2 mg/kg, C1D2 0 h): 31.5%
- % of p-STAT3+ PBMC (p-STAT3 (Y705) in PBMCs; 2 mg/kg, C1D8 0 h): 27.6%
- % of p-STAT3+ PBMC (p-STAT3 (Y705) in PBMCs; 2 mg/kg, C1D8 4 h): 34.8%
- % of p-STAT3+ PBMC (p-STAT3 (Y705) in PBMCs; [14]): 35.0% and 27.8% and 35.9%
- % of p-STAT3+ PBMC (p-STAT3 (Y705) in PBMCs; 4 mg/kg, C1D1 4 h): 28.2% and 30.9% and 36.0%
- % of p-STAT3+ PBMC (p-STAT3 (Y705) in PBMCs; 4 mg/kg, C1D2 0 h): 26.9% and 29.7% and 45.8%
- % of p-STAT3+ PBMC (p-STAT3 (Y705) in PBMCs; 4 mg/kg, C1D8 0 h): 37.7% and 27.3%
- % of p-STAT3+ PBMC (p-STAT3 (Y705) in PBMCs; 4 mg/kg, C1D8 4 h): 22.7% and 21.1% and 35.3%
- lowest dose with p-STAT3 suppression in peripheral blood (PBMCs) (p-STAT3 (Y705) in PBMCs; oral BID, longitudinal administration): 1 mg/kg
- % IFN-γ+ CD8 T cells (PBMCs; [12]): 8.3%
- % of FoxP3 Tregs (PBMCs; [12]): 6.9%
- Th1 to Th2 ratio (PBMCs; 1 mg/kg, C1D1 0 h (baseline)): 0.3
- Cytotoxic CD8 to Treg ratio (PBMCs; 1 mg/kg, C1D1 0 h (baseline)): 1.2
- % IFN-γ+ CD8 T cells (PBMCs; 1 mg/kg, C1D8 4 h): 45.3%
- % of FoxP3 Tregs (PBMCs; 1 mg/kg, C1D8 4 h): 3.9%
- Th1 to Th2 ratio (PBMCs; 1 mg/kg, C1D8 4 h): 1.0
- Cytotoxic CD8 to Treg ratio (PBMCs; 1 mg/kg, C1D8 4 h): 11.7
- % IFN-γ+ CD8 T cells (PBMCs; [13]): 8.8%
- % of FoxP3 Tregs (PBMCs; [13]): 8.8%
- % IFN-γ+ CD8 T cells (PBMCs; 2 mg/kg, C1D8 4 h): 7.0%
- % of FoxP3 Tregs (PBMCs; 2 mg/kg, C1D8 4 h): 7.6%
- Th1 to Th2 ratio (PBMCs; 2 mg/kg, C1D8 4 h): 0.5
- Cytotoxic CD8 to Treg ratio (PBMCs; 2 mg/kg, C1D8 4 h): 0.9
- % IFN-γ+ CD8 T cells (PBMCs; [14]): 4.6% and 0.9% and 4.0%
- % of FoxP3 Tregs (PBMCs; [14]): 5.3^§ % and 4.9% and 4.0%
- % of FoxP3 Tregs (PBMCs; 4 mg/kg, C1D8 4 h): 8.4% and 5.9%
- % IFN-γ+ CD8 T cells (PBMCs; [15]): 27.4% and 31.7%
- % of FoxP3 Tregs (PBMCs; [15]): 3.7% and 2.4% and 6.9%
- Cytotoxic CD8 to Treg ratio (PBMCs; 8 mg/kg, C1D1 0 h (baseline)): 7.4 and 4.6
- % IFN-γ+ CD8 T cells (PBMCs; 8 mg/kg, C1D8 4 h): 3.6% and 0.1%
- % of FoxP3 Tregs (PBMCs; 8 mg/kg, C1D8 4 h): 5.4% and 2.1% and 5.8%
- Th1 to Th2 ratio (PBMCs; 8 mg/kg, C1D8 4 h): 2.4 and 1.8
- FoxP3+ Tregs in PBMCs versus baseline (PBMCs; after 172 h of treatment): not significantly altered
- animals surviving long term [4]: 80%
- increase in median survival time [5]: 55.5%
- oral bioavailability ([6]; methylcellulose-based oral nanoparticle formulation): approximately 30%
- mean peak plasma concentration ([6]; preclinical dose of 40 mg/kg): 4.31 µM
- mean concentration within the brain ([7]; at 15 min): 162 µM
- mean concentration within the brain ([7]; at 6 h): 6 µM
- concentration within orthotopic brain tumors [8]: 2.3 µM
- IC50 (glioma cancer cells): 2 to 5 µM
- concentration at which immune modulatory effects start [9]: around 0.1 μM
- therapeutic effect in combination with radiation therapy (GL261 glioma model; GL261 glioma model, lost in immune-incompetent animals): long-term survivors and enhanced median survival time relative to monotherapy
- therapeutic effect as monotherapy (GL261 glioma model; preclinical murine studies, 60 mg/kg): failed to demonstrate any therapeutic effect
